According to ChEMBL document CHEMBL1144320, “Structure-activity relations of azafluorenone and azaanthraquinone as antimicrobial compounds” (2005):
≈ marks a conversion by molar mass, not a printed value.

Assays:
Assay type in all cases: functional
Staphylococcus aureus = assay: Minimum inhibitory concentration against Staphylococcus aureus
Summary of the method: (§1)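 MIC by 2-fold broth dilution in peptone medium containing compound; bacteria grown in test tubes at 37 °C for 2 days. Strains: S. aureus NCTC 8530, B. subtilis IFO 3007, E. coli IFO 3545, P. vulgaris IFO 3851, P. aeruginosa IFO 3080.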

Mucor mucedo = assay: Minimum inhibitory concentration against Mucor mucedo
Summary of the method: (§2)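 Strains: S. cerevisiae IFO 0203, S. pombe IFO 0342, C. utilis OUT 6020, R. rubra IFO 0001, A. niger ATCC 6275, P. chrysogenum IFO 4626, R. chinensis IFO 4768, M. mucedo IFO 7684.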

Bacillus subtilis = assay: Minimum inhibitory concentration against Bacillus subtilis; summary of the method: as §1
Aspergillus niger = assay: Minimum inhibitory concentration against Aspergillus niger; summary of the method: as §2
Proteus vulgaris = assay: Minimum inhibitory concentration against Proteus vulgaris; summary of the method: as §1
[1] = Minimum inhibitory concentration against Penicillium chrysogenum; summary of the method: as §2
Saccharomyces cerevisiae = assay: Minimum inhibitory concentration against Saccharomyces cerevisiae; summary of the method: as §2
[2] = tested on: Rhizopus microsporus var. chinensis; assay: Minimum inhibitory concentration against Rhizopus chinensis; summary of the method: as §2
Cyberlindnera jadinii = assay: Minimum inhibitory concentration against Candida utilis; settings: Williopsis jadinii; summary of the method: as §2
Pseudomonas aeruginosa = assay: Minimum inhibitory concentration against Pseudomonas aeruginosa; summary of the method: as §1
Escherichia coli = assay: Minimum inhibitory concentration against Escherichia coli; summary of the method: as §1
Rhodotorula mucilaginosa = assay: Minimum inhibitory concentration against Rhodotorula rubra; summary of the method: as §2
[3] = tested on: Schizosaccharomyces pombe; assay: Minimum inhibitory concentration against Schizosaccharomyces pombe; summary of the method: as §2

Compound	MIC (Staphylococcus aureus) [µg/mL]	MIC (Mucor mucedo) [µg/mL]	MIC (Bacillus subtilis) [µg/mL]	MIC (Aspergillus niger) [µg/mL]	MIC (Proteus vulgaris) [µg/mL]	MIC [1] [µg/mL]	MIC (Saccharomyces cerevisiae) [µg/mL]	MIC [2] [µg/mL]	MIC (Cyberlindnera jadinii) [µg/mL]	MIC (Pseudomonas aeruginosa) [µg/mL]	MIC (Escherichia coli) [µg/mL]	MIC (Rhodotorula mucilaginosa) [µg/mL]	MIC [3] [µg/mL]
Cc1cnc2c(c1)C(=O)c1cccc(O)c1C2=O	12.5 (≈ 52.3 µM)	25 (≈ 105 µM)	6.25 (≈ 26.1 µM)	> 100	100 (≈ 418 µM)	25 (≈ 105 µM)	100 (≈ 418 µM)	> 100	25 (≈ 105 µM)	25 (≈ 105 µM)	> 100	50 (≈ 209 µM)	12.5 (≈ 52.3 µM)
Cc1ccnc2c1C(=O)c1c(O)ccc(O)c1C2=O	12.5 (≈ 49 µM)	12.5 (≈ 49 µM)	6.25 (≈ 24.5 µM)	50 (≈ 196 µM)	100 (≈ 392 µM)	6.25 (≈ 24.5 µM)	12.5 (≈ 49 µM)	12.5 (≈ 49 µM)	12.5 (≈ 49 µM)	12.5 (≈ 49 µM)	> 100	12.5 (≈ 49 µM)	6.25 (≈ 24.5 µM)
O=C1c2cnccc2C(=O)c2c(O)cccc21	1.56 (≈ 6.93 µM)	6.25 (≈ 27.8 µM)	3.13 (≈ 13.9 µM)	3.13 (≈ 13.9 µM)	25 (≈ 111 µM)	1.56 (≈ 6.93 µM)	3.13 (≈ 13.9 µM)	6.25 (≈ 27.8 µM)	6.25 (≈ 27.8 µM)	3.13 (≈ 13.9 µM)	> 100	3.13 (≈ 13.9 µM)	0.2 (≈ 0.888 µM)
COc1cccc2c1C(=O)c1ccncc1C2=O	12.5 (≈ 52.3 µM)	12.5 (≈ 52.3 µM)	6.25 (≈ 26.1 µM)	12.5 (≈ 52.3 µM)	50 (≈ 209 µM)	12.5 (≈ 52.3 µM)	25 (≈ 105 µM)	25 (≈ 105 µM)	25 (≈ 105 µM)	6.25 (≈ 26.1 µM)	> 100	12.5 (≈ 52.3 µM)	1.56 (≈ 6.52 µM)
Cc1ccnc2c1C(=O)c1ccccc1C2=O [CLEISTOPHOLINE]	25 (≈ 112 µM)	50 (≈ 224 µM)	25 (≈ 112 µM)	100 (≈ 448 µM)	50 (≈ 224 µM)	50 (≈ 224 µM)	100 (≈ 448 µM)	> 100	50 (≈ 224 µM)	50 (≈ 224 µM)	> 100	50 (≈ 224 µM)	25 (≈ 112 µM)
O=C1c2ccccc2C(=O)c2cnccc21	6.25 (≈ 29.9 µM)	6.25 (≈ 29.9 µM)	3.13 (≈ 15 µM)	12.5 (≈ 59.8 µM)	50 (≈ 239 µM)	3.13 (≈ 15 µM)	12.5 (≈ 59.8 µM)	12.5 (≈ 59.8 µM)	12.5 (≈ 59.8 µM)	6.25 (≈ 29.9 µM)	> 100	6.25 (≈ 29.9 µM)	3.13 (≈ 15 µM)
Cc1ccnc2c1C(=O)c1ccccc1-2 [ONYCHINE]	> 100	> 100	100 (≈ 512 µM)	100 (≈ 512 µM)	100 (≈ 512 µM)	50 (≈ 256 µM)	100 (≈ 512 µM)	> 100	100 (≈ 512 µM)	100 (≈ 512 µM)	> 100	100 (≈ 512 µM)	50 (≈ 256 µM)
Cc1ccnc2c1C(=O)c1cccc(O)c1C2=O	12.5 (≈ 52.3 µM)	50 (≈ 209 µM)	12.5 (≈ 52.3 µM)	> 100	50 (≈ 209 µM)	25 (≈ 105 µM)	100 (≈ 418 µM)	> 100	50 (≈ 209 µM)	25 (≈ 105 µM)	> 100	50 (≈ 209 µM)	12.5 (≈ 52.3 µM)

The remaining compounds from weak to strong by MIC (Staphylococcus aureus), led by results:

MIC (Staphylococcus aureus) [µg/mL]	MIC (Mucor mucedo) [µg/mL]	MIC (Bacillus subtilis) [µg/mL]	MIC (Aspergillus niger) [µg/mL]	MIC (Proteus vulgaris) [µg/mL]	MIC [1] [µg/mL]	MIC (Saccharomyces cerevisiae) [µg/mL]	MIC [2] [µg/mL]	MIC (Cyberlindnera jadinii) [µg/mL]	MIC (Pseudomonas aeruginosa) [µg/mL]	MIC (Escherichia coli) [µg/mL]	MIC (Rhodotorula mucilaginosa) [µg/mL]	MIC [3] [µg/mL]	Compound
100 (≈ 512 µM)	100 (≈ 512 µM)	50 (≈ 256 µM)	100 (≈ 512 µM)	100 (≈ 512 µM)	50 (≈ 256 µM)	> 100	> 100	100 (≈ 512 µM)	50 (≈ 256 µM)	> 100	100 (≈ 512 µM)	100 (≈ 512 µM)	Cc1ccnc2c1-c1ccccc1C2=O
12.5 (≈ 52.3 µM)	25 (≈ 105 µM)	3.13 (≈ 13.1 µM)	12.5 (≈ 52.3 µM)	50 (≈ 209 µM)	12.5 (≈ 52.3 µM)	25 (≈ 105 µM)	25 (≈ 105 µM)	25 (≈ 105 µM)	6.25 (≈ 26.1 µM)	> 100	6.25 (≈ 26.1 µM)	3.13 (≈ 13.1 µM)	COc1cccc2c1C(=O)c1cnccc1C2=O
1.56 (≈ 7.25 µM)	3.13 (≈ 14.5 µM)	6.25 (≈ 29 µM)	0.78 (≈ 3.62 µM)	50 (≈ 232 µM)	0.78 (≈ 3.62 µM)	1.56 (≈ 7.25 µM)	6.25 (≈ 29 µM)	3.13 (≈ 14.5 µM)	1.56 (≈ 7.25 µM)	100 (≈ 465 µM)	1.56 (≈ 7.25 µM)	0.39 (≈ 1.81 µM)	O=C1c2cnccc2C(=O)c2sccc21
1.56 (≈ 6.93 µM)	3.13 (≈ 13.9 µM)	3.13 (≈ 13.9 µM)	3.13 (≈ 13.9 µM)	25 (≈ 111 µM)	1.56 (≈ 6.93 µM)	3.13 (≈ 13.9 µM)	12.5 (≈ 55.5 µM)	12.5 (≈ 55.5 µM)	3.13 (≈ 13.9 µM)	> 100	3.13 (≈ 13.9 µM)	0.78 (≈ 3.46 µM)	O=C1c2ccncc2C(=O)c2c(O)cccc21
